Key:
[1] = target: T1, Kinesin-like protein KIFC3 (Homo sapiens) (UniProt Q9BVG8); experiment: Inhibition of porcine brain microtubule-stimulated human recombinant GST-tagged KIFC3 ATPase activity at 15 uM by microplate reader in presence of Mg2+ ATP relative to control
T1 sequence (whole entry): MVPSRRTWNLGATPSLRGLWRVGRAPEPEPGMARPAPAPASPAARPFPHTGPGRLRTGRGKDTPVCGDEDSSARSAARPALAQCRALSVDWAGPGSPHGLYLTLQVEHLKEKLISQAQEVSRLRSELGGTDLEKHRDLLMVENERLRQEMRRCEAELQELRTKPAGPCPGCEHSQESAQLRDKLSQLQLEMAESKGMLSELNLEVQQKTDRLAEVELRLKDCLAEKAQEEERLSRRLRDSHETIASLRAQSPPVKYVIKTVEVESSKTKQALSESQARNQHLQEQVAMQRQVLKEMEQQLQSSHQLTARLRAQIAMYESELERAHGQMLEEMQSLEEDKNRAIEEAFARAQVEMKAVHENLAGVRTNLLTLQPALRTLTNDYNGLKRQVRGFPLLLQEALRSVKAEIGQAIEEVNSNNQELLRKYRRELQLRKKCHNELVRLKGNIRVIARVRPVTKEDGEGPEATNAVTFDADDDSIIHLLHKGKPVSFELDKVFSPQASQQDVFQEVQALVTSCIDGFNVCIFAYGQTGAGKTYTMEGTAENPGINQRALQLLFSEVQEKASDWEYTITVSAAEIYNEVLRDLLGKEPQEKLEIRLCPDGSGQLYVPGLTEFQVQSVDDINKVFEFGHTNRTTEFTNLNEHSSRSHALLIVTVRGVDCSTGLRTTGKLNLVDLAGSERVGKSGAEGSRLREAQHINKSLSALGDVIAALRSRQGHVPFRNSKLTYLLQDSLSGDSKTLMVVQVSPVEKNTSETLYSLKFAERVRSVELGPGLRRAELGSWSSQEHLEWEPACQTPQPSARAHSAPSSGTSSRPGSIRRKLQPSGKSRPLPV
Procedure, shortened: (§1)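 Each kinesin motor domain was tested against MT-stimulated ATPase at 22 °C in triplicate, with compounds at 15 µM. Buffer was 7.5 mM PIPES-NaOH pH 7.0 with MgCl2, Taxol, ELIPA reagents and 1.25 mg/mL MTs. Reactions were started with 1 mM Mg2+ATP and read kinetically at 360 nm. Monastrol and AMP-PNP (1 mM) were the controls.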

[2] = target: T2, Kinesin-like protein KIF23 (Homo sapiens) (UniProt Q02241); experiment: Inhibition of porcine brain microtubule-stimulated human recombinant GST-tagged MKLP1 ATPase activity at 15 uM by microplate reader in presence of Mg2+ ATP relative to control; procedure, shortened: as §1
T2 sequence (whole entry): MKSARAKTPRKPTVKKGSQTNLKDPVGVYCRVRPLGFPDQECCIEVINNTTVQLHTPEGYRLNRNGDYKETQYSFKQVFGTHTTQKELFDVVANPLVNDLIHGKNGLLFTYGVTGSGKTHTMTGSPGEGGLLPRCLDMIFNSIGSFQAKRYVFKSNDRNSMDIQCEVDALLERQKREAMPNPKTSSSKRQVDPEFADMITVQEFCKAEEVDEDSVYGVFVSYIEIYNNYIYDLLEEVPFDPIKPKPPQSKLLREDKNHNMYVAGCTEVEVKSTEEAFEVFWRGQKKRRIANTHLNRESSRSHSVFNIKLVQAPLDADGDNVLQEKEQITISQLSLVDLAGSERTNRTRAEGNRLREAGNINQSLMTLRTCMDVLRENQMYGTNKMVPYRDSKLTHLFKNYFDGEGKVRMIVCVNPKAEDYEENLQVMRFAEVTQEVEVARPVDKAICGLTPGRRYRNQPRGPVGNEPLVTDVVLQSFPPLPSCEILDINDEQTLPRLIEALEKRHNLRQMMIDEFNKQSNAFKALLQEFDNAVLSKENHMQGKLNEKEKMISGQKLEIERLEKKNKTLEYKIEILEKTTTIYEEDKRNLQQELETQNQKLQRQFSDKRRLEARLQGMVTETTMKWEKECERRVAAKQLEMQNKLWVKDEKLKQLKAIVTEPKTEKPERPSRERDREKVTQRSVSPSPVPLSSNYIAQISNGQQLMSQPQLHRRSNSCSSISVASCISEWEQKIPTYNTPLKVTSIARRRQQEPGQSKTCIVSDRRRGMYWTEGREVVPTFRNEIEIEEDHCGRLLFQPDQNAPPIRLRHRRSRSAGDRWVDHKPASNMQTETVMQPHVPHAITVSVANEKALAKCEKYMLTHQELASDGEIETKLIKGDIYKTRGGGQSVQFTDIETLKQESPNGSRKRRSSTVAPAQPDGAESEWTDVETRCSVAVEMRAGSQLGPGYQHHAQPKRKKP

[3] = target: T3, Kinesin-1 heavy chain (Homo sapiens) (UniProt P33176); experiment: Inhibition of porcine brain microtubule-stimulated human recombinant GST-tagged Kif5B ATPase activity at 15 uM by microplate reader in presence of Mg2+ ATP relative to control; procedure, shortened: as §1
T3 sequence (whole entry): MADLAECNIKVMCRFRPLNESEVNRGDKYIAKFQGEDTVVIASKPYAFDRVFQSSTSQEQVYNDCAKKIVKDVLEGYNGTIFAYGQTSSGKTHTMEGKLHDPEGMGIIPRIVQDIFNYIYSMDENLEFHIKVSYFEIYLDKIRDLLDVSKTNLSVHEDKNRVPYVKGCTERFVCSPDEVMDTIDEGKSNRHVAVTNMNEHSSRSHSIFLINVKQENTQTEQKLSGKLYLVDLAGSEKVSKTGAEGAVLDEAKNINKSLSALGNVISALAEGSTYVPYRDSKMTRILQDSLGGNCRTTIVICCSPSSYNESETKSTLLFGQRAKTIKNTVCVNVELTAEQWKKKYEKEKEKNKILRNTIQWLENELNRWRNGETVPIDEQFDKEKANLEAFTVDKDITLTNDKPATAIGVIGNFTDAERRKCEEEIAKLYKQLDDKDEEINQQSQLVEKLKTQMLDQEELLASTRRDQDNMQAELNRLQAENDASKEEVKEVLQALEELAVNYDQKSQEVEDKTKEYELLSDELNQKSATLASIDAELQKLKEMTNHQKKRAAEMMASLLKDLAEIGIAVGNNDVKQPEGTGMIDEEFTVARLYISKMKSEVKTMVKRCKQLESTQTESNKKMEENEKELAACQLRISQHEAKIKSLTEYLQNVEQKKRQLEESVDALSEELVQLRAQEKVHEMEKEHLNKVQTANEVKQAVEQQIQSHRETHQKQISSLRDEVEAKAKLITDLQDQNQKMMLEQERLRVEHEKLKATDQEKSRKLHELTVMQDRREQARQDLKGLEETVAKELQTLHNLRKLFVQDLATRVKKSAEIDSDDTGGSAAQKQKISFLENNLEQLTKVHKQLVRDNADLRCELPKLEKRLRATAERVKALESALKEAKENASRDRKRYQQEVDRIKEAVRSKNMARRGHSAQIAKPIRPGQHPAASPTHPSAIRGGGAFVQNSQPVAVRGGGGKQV

Measured: inhibition

N#C/C(=C\c1ccc2c(c1)OCO2)c1c[nH]c2ccccc12
< 20%: all assays above

COc1ccc2c(/C(C#N)=C/c3cccnc3)c[nH]c2c1
< 20%: all assays above

N#C/C(=C\c1cccnc1)c1c[nH]c2ccc(OCc3ccccc3)cc12
< 20%: all assays above

COc1ccc2[nH]cc(/C(C#N)=C/c3cccnc3)c2c1
< 20%: all assays above

CCOC(=O)C1=C(C)NC(=S)NC1c1cccc(O)c1 (stereo not drawn)
< 20%: all assays above

COc1cccc2[nH]cc(/C(C#N)=C/c3cccnc3)c12
< 20%: all assays above

From ChEMBL document CHEMBL3751740, “New MKLP-2 inhibitors in the paprotrain series: Design, synthesis and biological evaluations” (Bioorg Med Chem, 2016)
